High-throughput results (PubChem)
Shown is part of a subset that was picked to be rich in hits.
T cruzi inh = inhibitors of intracellular T. cruzi growth, primary screen, luminescence, NIH3T3 host cells | inhibition, % (no concentration beside the values) | T. cruzi beta-gal in NIH3T3, 90 h | hit rate 1.4% among 300,000;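 active = mean inhibition across valid replicates above about 55%, limit read from the data; inconclusive = mean below that limit but half or more replicates reach it; inactive = mean below it, under half of replicates reach it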;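 also: signal also drops with host cell toxicity which is not excluded here; higher percent means less beta-gal luminescence so fewer parasites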
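System – NIH/3T3 host cells with β-galactosidase reporter T. cruzi · Doses – single 50 nL compound addition per well in DMSO · Reagent – 5000 T. cruzi trypomastigotes/well · Medium – Low-serum DMEM with 2% FBS · Timing – ≥90 h infection period, 3 h prior cell attachment · Evaluation – parasite load inhibition, % · Technique – GalScreen luminescence, 60 min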
HSF1 activator = HSF-1 activators, primary screen, NIH3T3-HGL cells, MG132 stress, luminescence, single point; AID 504408, 2011; NIH3T3-HGL HSF-1 luciferase reporter, 8 h; 100% = twice DMSO control signal; hit rate 1.7% among 300,000; activation, % at 9 µM;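 active = mean replicate activation of at least 50% with a set share of replicates each reaching 50%; inconclusive = only one of those two conditions met; inactive = mean below 50% and too few replicates reaching it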
Hsp70 activator = Hsp70 transcriptional activators, primary screen, cell-based, HeLa, Hsp70 promoter luciferase, luminescence, 10 µM | AID 1203, 2008 | hit rate 0.04% among 200,000 | activation, % at 10 µM | HeLa Hsp70 promoter luciferase reporter; scaled: vehicle 0, proteasome-inhibitor control 100%;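 active = activation above the mean across all tested compounds plus 3 SD, cutoff set per campaign, cut at about 5.5% in these data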
Lmaj promast = Leishmania major promastigote growth inhibition, primary screen; Leishmania major promastigotes, resazurin fluorescence viability; inhibition, % at 10 µM; hit rate 9% among 200,000; AID 1063, 2008; in the data active = inhibition above about 50%;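 also: promastigotes grown with compound for 44 hours at 28 °C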
HSF1 inh = HSF1 inhibitors in luciferase reporter cells, primary screen, cell-based, NIH3T3, luminescence; NIH3T3-HGL HSE-luciferase, MG132-induced, luminescence 8 h; active compounds read low; activity change, negative = inhibition, % at 7.5 µM (by protocol); hit rate 0.77% among 300,000;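 active = more than half of replicate wells show activity change below -50%, luminescence cut by over half; inconclusive = some wells, but at most half, below -50%; inactive = no replicate well below -50%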;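 also: luciferase reports HSF-1 transcriptional activity via heat shock element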
Numbers stand for hits; 0 = inactive; ? = inconclusive; - = not tested or not shown; ! = a repeat was not active.

SMILES | T cruzi inh | HSF1 activator | Hsp70 activator | Lmaj promast | HSF1 inh
CCOc1ccccc1CN(Cc1ccco1)S(=O)(=O)c1ccc(-n2cnnn2)c(OC)c1 | 0 | 0 | 0 | 69 | 0
CCCN1C(=O)c2cccc3c(N4CCCCC4)ccc(c23)C1=O | 0 | 0 | 0 | 73.2 | 0
CCCSc1nc2ccsc2c(=O)n1CC | 0 | 0 | 0 | 0 | 0
Cc1cccc(N(CC(=O)N/N=C/c2cc([N+](=O)[O-])ccc2Cl)S(C)(=O)=O)c1C | 0 | 0 | 0 | 86.4 | 0
COc1cccc2c1OCC(C(=O)Nc1nccs1)=C2 | 0 | 0 | - | - | 0
COc1ccc(C(=O)NCCCNC(=O)c2cnccn2)cc1 | 0 | 0 | - | - | 0
CCn1c(COc2ccc(=O)n(-c3ccccc3)n2)nnc1SC | 0 | 0 | 0 | 0 | 0
CCNS(=O)(=O)c1ccc(CCC(=O)NCc2ccc3c(c2)OCO3)cc1 | 0 | 53.8 | - | - | 0
O=C(Cc1ccccc1[N+](=O)[O-])N1CCc2ccccc2C1 | 0 | 0 | 0 | 0 | 0
Cc1ccoc1C(=O)N1CCCCC1C(=O)O (configuration not stated) | 0 | 0 | 0 | 0 | 0
O=[N+]([O-])c1ccc(N2CCN(S(=O)(=O)c3ccc(Cl)cc3)CC2)cc1NCc1cccnc1 | 60.5 | 0 | 0 | 0 | 0
COC(=O)c1cc2c(=O)c3ccccc3oc2nc1/C=C/N(C)C | 0 | 0 | - | - | 0
COc1cc(CN2CCN(c3cccc(C)c3C)CC2)cc([N+](=O)[O-])c1O | 0 | 0 | 0 | 70.9 | 0
COc1ccc2c(c1)c(CC(=O)Nc1ccc(C)cc1)c(C)n2C(=O)c1ccc(Cl)cc1 | 56 | 0 | 0 | 0 | 0
CCCC(C(=O)NC(C)(C)C)N(C(=O)c1snc(C(N)=O)c1N)c1ccc2c(c1)OCCO2 (configuration not stated) | 0 | 0 | 0 | 52 | -74
Cc1cc(C)c2[nH]c(=O)c(CN(CC3CCCO3)C(=S)NCc3ccco3)cc2c1 (configuration not stated) | 0 | 62 | 0 | 0 | 0
O=C(Nc1ccc2cn[nH]c2c1)c1ccccc1F | 0 | 0 | 0 | 0 | 0
CCN1C(=O)N(C)[C@@H](c2ccccc2)C(C(C)=O)=C1C | 0 | 0 | - | - | 0
O=C(/C=C/c1ccc(F)cc1)NC(=S)Nc1ccccc1 | 0 | 0 | - | - | 0
CCCc1nnc(NC(=O)CCC(=O)N2CCN(S(=O)(=O)c3ccc(C)cc3)CC2)s1 | 0 | 0 | - | - | 0
COc1ccc(C(=O)NC(Nc2ccc(C)cc2)C(Cl)(Cl)Cl)cc1 (configuration not stated) | 0 | 0 | 0 | 74.7 | 0
Cc1ccc2nc(NC(=O)CSc3nc4ccccc4o3)sc2c1 | 0 | 0 | 0 | 0 | 0
O=C(CCC(=O)c1ccccc1)Nc1cccnc1 | 0 | 0 | 0 | 0 | 0
CC(C(O)c1ccc(O)cc1)N1CCC(Cc2ccccc2)CC1 (configuration not stated) | 0 | 0 | 0 | 96 | 0
Cc1ccc(-c2c(C(=O)NCc3ccc(F)cc3)oc(=O)c3ccccc23)cc1 | 0 | 0 | 0 | 74 | 0
SMILES | T cruzi inh | HSF1 activator | Hsp70 activator | Lmaj promast | HSF1 inh
CC(C)(C)c1ccc(/C=C/C(=O)Nc2ccncc2)cc1 | 0 | 56.0 | 0 | 87.7 | 0
COc1cccc(OCCCn2cc(/C=C3/C(=N)N4C=C(C)SC4=NC3=O)c3ccccc32)c1 | 57.2 | 0 | 0 | 94.8 | 0
O=C(NN1C(=O)c2ccccc2C1=O)c1ccccc1[N+](=O)[O-] | 0 | 0 | 0 | 0 | 0
CC(C)c1ccc(NC(=S)NC2CCN(Cc3ccccc3)CC2)cc1 | 0 | 0 | 0 | 92 | 0
Cc1ccc(CNC(=O)CCCc2cn(C)c3ccccc23)cc1 | 0 | 0 | - | - | 0
O=C(C1CCN(S(=O)(=O)N2CCCCC2)CC1)N1CCCCC1 | 0 | 0 | 0 | 0 | 0
CN(C)CCCNS(=O)(=O)c1ccc(Oc2ncc(C(F)(F)F)cc2Cl)cc1 | 0 | 0 | 0 | 95 | 0
Cc1cc(C(=O)COC(=O)c2ccccc2O)c(C)n1Cc1cccs1 | 0 | 0 | 0 | 0 | -90
NC(=O)c1ccccc1NC(=O)/C=C/c1c(Cl)cccc1Cl | 0 | 83.1 | 0 | 0 | 0
COc1cc(Cl)cc(C2NC(=S)NC(c3ccccc3)=C2C(C)=O)c1OCC(=O)O (configuration not stated) | 0 | 0 | 0 | 0 | 0
Fc1ccc(SCCc2ccncc2)cc1 | 68! | 0 | 0 | 0 | 0
CCOc1ccccc1C1CC(=O)Nc2cc3c(cc21)OCCO3 (configuration not stated) | 0 | 0 | 0 | 0 | 0
O=C(CN1CCC(NC(=O)c2ccccc2F)CC1)Nc1ccc2c(c1)OCO2 | 0 | 0 | 0 | 0 | 0
COc1ccc(/C=C/C(=O)NNc2c(F)c(F)cc(F)c2F)cc1OC | 0 | 0 | 0 | 0 | 0
O=C(Nc1ccccc1)N1CCCN(c2ccc(C(F)(F)F)cc2[N+](=O)[O-])CC1 | 0 | 54 | - | - | 0
Cc1cc(NC(=O)c2ccccc2)cc(NC(=O)c2ccccc2)c1C | 0 | 0 | - | - | 0
Cn1c(=NC(=O)c2ccccc2[N+](=O)[O-])sc2cccc(F)c21 | 0 | 0 | - | - | 0
CS/C(=N\N(C)C(N)=O)c1ccccc1 | 0 | 0 | 0 | 69.4 | 0
O=[N+]([O-])c1ccc(N2CCN(c3nc(-c4ccc(Cl)cc4)cs3)CC2)cc1 | 0 | 0 | 0 | 98 | 0
Cc1ccc(-c2nn(-c3ccccc3)cc2CNCc2ccccc2)cc1 | 62 | 0 | 0 | 62 | 0
COC(=O)c1ccc(N=NN2CCCCCC2)cc1 | 0 | 75.4 | 0 | 0 | 0
O=C(Cn1cncn1)N/N=C/c1cc([N+](=O)[O-])ccc1O | 0 | 0 | - | - | 0
O=C(NC(Cc1ccccc1)C(=O)O)c1ccc(S(=O)(=O)N2CCCC2)cc1 (configuration not stated) | 0 | 0 | 0 | 72.2 | 0
CCOC(=O)N1CCN(c2cc(N3CCN(CC)CC3)c(F)cc2[N+](=O)[O-])CC1C (configuration not stated) | 60 | 0 | 0 | 100 | 0
Cc1cccc(C(C)Nc2ccc([N+](=O)[O-])cn2)c1 (configuration not stated) | 0 | 0 | 0 | 0 | 0
Cc1nn(Cc2cccc(Oc3ccccc3)c2)c(C)c1NC(=O)NC12CC3CC(CC(C3)C1)C2 | 57 | 0 | 0 | 0 | 0
Cc1ccccc1OCCCCN1CCCCC1 | 0 | 0 | - | - | 0
COc1cccc(C(=O)N(Cc2cc3cc(C)ccc3[nH]c2=O)CC2CCCO2)c1 (configuration not stated) | 0 | 0 | 0 | 75 | 0
O=C(Nc1ccc(N2CCCC2)c(S(=O)(=O)Nc2cccc(C(F)(F)F)c2)c1)c1cccs1 | 0 | 0 | 0 | 91.5 | 0
